Experimental data published in ChEMBL document CHEMBL1133641, “A new class of potential chloroquine-resistance reversal agents for Plasmodia: syntheses and biological evaluation of 1-(3'-diethylaminopropyl)-3-(substituted phenylmethylene)pyrrolidines” (2000).
Activity calls are given as the source filed them. No cut-off for these calls is given here.

How the values were obtained:
Plasmodium yoelii [1] = assay: In vivo parasitaemia at day 17 in chloroquine-resistant Plasmodium yoelii nigeriensis infected Swiss Albino mice (Mus musculus); Not active; type: functional, organism-based
Plasmodium yoelii [2] = assay: In vivo antimalarial activity as MST of 1 week in chloroquine-resistant Plasmodium yoelii nigerienses infected Swiss Albino mice (Mus musculus) at 10 mg/kg chloroquine; type: functional
Plasmodium berghei [3] = assay: In vivo resistance reversal at day 10 against chloroquine-resistant Plasmodium berghei infected Mastomys coucha at 10 mg/kg; range 20-22; type: functional
Plasmodium berghei [4] = assay: (§1) In vivo pretreatment parasitemia in chloroquine-resistant Plasmodium berghei infected Mastomys coucha; range 4-5%; type: functional
Plasmodium berghei [5] = assay: In vivo antimalarial activity as parasitaemia at day 17 in chloroquine-resistant Plasmodium berghei infected Mastomys coucha treated to day 10; range 25-30%; type: functional
Plasmodium berghei [6] = assay: In vivo antimalarial activity as parasitemia at day 10 in chloroquine-resistant Plasmodium berghei infected Mastomys coucha; range 20-22%; type: functional
Plasmodium yoelii [7] = assay: In vivo antimalarial activity as MST of 1 week in chloroquine-resistant Plasmodium yoelii nigeriensis infected Swiss Albino mice (Mus musculus) at 15 mg/kg; type: functional
Plasmodium yoelii [8] = assay: Evaluated for the Heme oxygenase in chloroquine-resistant Plasmodium yoelii which is treated with 15 mg/kg body weight of compound for 10 days;NA denotes no activity; type: functional, organism-based; design: dose 15 mg/kg
Plasmodium yoelii [9] = assay: In vivo resistance reversal agent in chloroquine-resistant Plasmodium yoelii nigerienses infected Swiss Albino mice (Mus musculus). Parasitemia observed on day 6-10 of treatment in Group III NI denotes nil inhibition; type: functional, organism-based
[10] = system: Plasmodium yoelii nigeriensis; assay: Hemozoin formation in chloroquine-resistant Plasmodium yoelii
Plasmodium berghei [11] = assay: In vivo antimalarial activity as parasitemia at day 17 in chloroquine-resistant Plasmodium berghei infected Mastomys coucha treated to day 10; range 25-30%; type: functional
Plasmodium berghei [12] = assay: Hemozoin formation in chloroquine-resistant Plasmodium berghei at 15 mg/kg for 10 days
Plasmodium yoelii [13] = assay: In vivo antimalarial activity as survivors after 1 month in chloroquine-resistant Plasmodium yoelii nigeriensis infected Swiss Albino mice (Mus musculus) at 15 mg/kg combined with 10 mg/kg chloroquine; type: functional
Plasmodium berghei [14] = assay: Heme content in chloroquine-sensitive Plasmodium berghei; type: functional
Plasmodium yoelii [15] = assay: (§2) In vivo antimalarial activity as pretreatment parasitemia in chloroquine-resistant Plasmodium yoelii nigerienses infected Swiss Albino mice (Mus musculus); range 1-2%; type: functional
Plasmodium yoelii [16] = assay: Heme content in chloroquine-resistant Plasmodium yoelii; type: functional
Plasmodium berghei [17] = assay: In vivo antimalarial activity as parasitemia at day 17 in-chloroquine-resistant Plasmodium berghei infected Mastomys coucha treated to day 10; No inhibition; type: functional, organism-based
Plasmodium yoelii [18] = assay: Evaluated for the Heme oxygenase in chloroquine-sensitive Plasmodium yoelii; type: functional
Plasmodium berghei [19] = assay: In vivo antimalarial activity as parasitemia at day 10 in chloroquine-resistant Plasmodium berghei infected Mastomys coucha at 10 mg/kg; range 15-17%; type: functional
Plasmodium berghei [20] = assay: as §1; type: functional; remark: listed apart in the source
Plasmodium berghei [21] = assay: Hemozoin formation in chloroquine-resistant Plasmodium berghei
Plasmodium berghei [22] = assay: Hemozoin formation in chloroquine-sensitive Plasmodium berghei
Plasmodium berghei [23] = assay: Heme content in chloroquine-resistant Plasmodium berghei; type: functional
Plasmodium yoelii [24] = assay: In vivo antimalarial activity as parasitemia at day 6 in chloroquine-resistant Plasmodium yoelii nigerienses infected Swiss Albino mice (Mus musculus); range 70-80%; type: functional
Plasmodium yoelii [25] = assay: Heme content in chloroquine-sensitive Plasmodium yoelii; type: functional
Plasmodium berghei [26] = assay: Evaluated for the Heme oxygenase (Values are mean +/- SD of 4 separate observations. Specific activity in nmol/h/mg protein) in chloroquine-sensitive Plasmodium berghei; type: functional
In short: (§3)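 Mastomys carrying CQ-resistant P. berghei were dosed orally at 15 mg/kg for 10 days. Untreated CQ-resistant and CQ-sensitive parasites served as reference samples. Parasites were isolated by density-gradient centrifugation and saponin lysis. Heme oxygenase was followed as bilirubin formation in the post-mitochondrial fraction and expressed as nmol/h/mg protein.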

Plasmodium berghei [27] = assay: Heme content in chloroquine-resistant Plasmodium berghei at 15 mg/kg for 10 days; type: functional
[28] = system: Plasmodium yoelii nigeriensis; assay: In Vitro inhibition of Heme Oxygenase in Cell-free parasite Plasmodium yoelii at concentration 10 uM;NI denotes nil inhibition; type: functional
In short: (§4)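 Heme oxygenase activity was measured as bilirubin formation in a post-mitochondrial fraction. The parasite enzyme came from cell-free P. yoelii, isolated from infected blood by density gradient centrifugation and saponin lysis. The host enzyme came from infected liver. Compounds were tested at 10–100 µM and preincubated for 10 min before the reaction was started.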

Plasmodium yoelii [29] = assay: (§5) In vivo antimalarial activity as parasitemia at day 17 in chloroquine-resistant Plasmodium yoelii nigerienses infected Swiss Albino mice (Mus musculus) treated at day 10; No survivors; type: functional, organism-based
Plasmodium yoelii [30] = assay: as §5; type: functional, organism-based; remark: listed apart in the source
Mus musculus [31] = organism: Mus musculus; assay: In Vitro inhibition of Heme Oxygenase in Plasmodium yoelii (host) at concentration 100 uM; type: functional
In short: (§6)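 In vitro heme oxygenase, cell-free: post-mitochondrial fractions of P. yoelii parasites and of infected host liver. Test compounds at 10-100 µM were preincubated 10 min in the assay system before the enzyme reaction started. Activity was followed as bilirubin formation and expressed as % inhibition.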

Plasmodium berghei [32] = assay: In vivo resistance reversal at day 10 in chloroquine-resistant Plasmodium berghei infected Mastomys coucha at 10 mg/kg; range 20-22%; type: functional
Plasmodium yoelii [33] = assay: In vivo antimalarial activity as parasitemia at days 6-10 in chloroquine-resistant Plasmodium yoelii nigerienses infected Swiss Albino mice (Mus musculus); range 70-80%; type: functional
Plasmodium berghei [34] = assay: Evaluated for the Heme oxygenase (Values are mean +/- SD of 4 separate observations. Specific activity in nmol/h/mg protein) in chloroquine-resistant Plasmodium berghei; type: functional; in short: as §3
[35] = system: Plasmodium yoelii nigeriensis; assay: In Vitro inhibition of Heme Oxygenase in Cell-free parasite Plasmodium yoelii at concentration 100 uM; type: functional; in short: as §4
Plasmodium yoelii [36] = assay: In vivo resistance reversal agent in chloroquine-resistant Plasmodium yoelii nigerienses infected Swiss Albino mice (Mus musculus). Parasitemia observed on day 6-10 of treatment in Group IV;range is 80-70%; type: functional
[37] = system: Plasmodium yoelii nigeriensis; assay: In Vitro inhibition of Heme Oxygenase in Cell-free parasite Plasmodium yoelii at concentration 50 uM; type: functional; in short: as §4
Plasmodium yoelii [38] = assay: Evaluated for the Heme oxygenase in chloroquine-resistant Plasmodium yoelii; type: functional
Plasmodium berghei [39] = assay: Evaluated for the Heme oxygenase (Values are mean +/- SD of 4 separate observations. Specific activity in nmol/h/mg protein) in chloroquine-resistant Plasmodium berghei which is treated with 15 mg/kg body weight of compound for 10 days; NA denotes no activity; type: functional, organism-based; design: dose 15 mg/kg; in short: as §3
[40] = biological target: T1, Glutathione S-transferase (Plasmodium yoelii yoelii) (UniProt Q7REH6); assay: Inhibition of Glutathione S-transferase in Plasmodium yoelii nigeriensis isolated from infected mice (Mus musculus) (oral); type: functional; conditions: concentration not given here
T1 sequence (whole entry): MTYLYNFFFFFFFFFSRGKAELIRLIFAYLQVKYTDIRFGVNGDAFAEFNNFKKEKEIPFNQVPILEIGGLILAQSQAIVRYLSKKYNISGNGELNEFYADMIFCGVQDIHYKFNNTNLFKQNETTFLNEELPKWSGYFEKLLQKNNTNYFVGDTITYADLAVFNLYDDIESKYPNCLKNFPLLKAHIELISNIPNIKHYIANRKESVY
In short: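 Mice infected with P. yoelii nigeriensis were dosed orally at 15 mg/kg body wt for 5 days. Parasites were then isolated from blood by density-gradient centrifugation and saponin lysis. Glutathione-S-transferase (and heme oxygenase) activity is given as % inhibition.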

Plasmodium berghei [41] = assay: as §1; type: functional; remark: listed apart in the source
Plasmodium berghei [42] = assay: In vivo antimalarial activity as parasitaemia at day 17 in chloroquine-resistant Plasmodium berghei infected Mastomys coucha treated to day 10; range >25-30%; type: functional
Plasmodium berghei [43] = assay: In vivo resistance reversal at day 10 in chloroquine-resistant Plasmodium berghei infected Mastomys coucha at 10 mg/kg; range 20-22; type: functional
[44] = system: Plasmodium yoelii nigeriensis; assay: Hemozoin formation in chloroquine-sensitive Plasmodium yoelii
[45] = system: Plasmodium yoelii nigeriensis; assay: In Vitro inhibition of Heme Oxygenase in Cell-free parasite Plasmodium yoelii at concentration 10 uM; type: functional; in short: as §4
Plasmodium berghei [46] = assay: In vivo resistance reversal after 1 month in chloroquine-resistant Plasmodium berghei infected Mastomys coucha at 15 mg/kg on day 10; No inhibition
Plasmodium yoelii [47] = assay: In vivo resistance reversal (control MST = 1 week) in chloroquine-resistant Plasmodium yoelii nigerienses infected Swiss Albino mice (Mus musculus); type: functional
[48] = system: Plasmodium yoelii nigeriensis; assay: Hemozoin formation in chloroquine-resistant Plasmodium yoelii at 15 mg/kg for 10 days
Plasmodium yoelii [49] = assay: as §2; type: functional; remark: listed apart in the source
Plasmodium berghei [50] = assay: In vivo antimalarial activity as parasitemia at day 10 in chloroquine-resistant Plasmodium berghei infected Mastomys coucha at 15 mg/kg; range 20-22%; type: functional
Plasmodium yoelii [51] = assay: In vivo antimalarial activity as pretreatment parasitaemia in chloroquine-resistant Plasmodium yoelii nigeriensis infected Swiss Albino mice (Mus musculus); range 1-2%; type: functional
[52] = system: Plasmodium yoelii nigeriensis; assay: Inhibition of heme oxygenase in Plasmodium yoelii nigeriensis isolated from infected mice (Mus musculus) (oral); type: functional
In short: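 Swiss albino mice carried P. yoelii nigeriensis tolerant to CQ up to 120 mg/kg. They received compound orally at 15 mg/kg body wt for 5 days. Parasites were then isolated from blood by density gradient centrifugation and saponin lysis, and enzyme inhibition was measured as percent inhibition.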

Plasmodium berghei [53] = assay: as §1; type: functional; remark: listed apart in the source
Plasmodium yoelii [54] = assay: Heme content after 10 days in chloroquine-resistant Plasmodium yoelii at 15 mg/kg; type: functional
Plasmodium yoelii [55] = assay: In vivo resistance reversal in chloroquine-resistant Plasmodium yoelii nigeriensis infected Swiss Albino mice (Mus musculus); range is 1-2%; type: functional
Mus musculus [56] = organism: Mus musculus; assay: In Vitro inhibition of Heme Oxygenase in Plasmodium yoelii (host) at concentration 50 uM; type: functional; in short: as §6
Mus musculus [57] = organism: Mus musculus; assay: In Vitro evaluation on percentage inhibition in Heme Oxygenase at concentration 50 (uM) of infected host
In short: (§7)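 Heme oxygenase from liver of P. yoelii-infected host, post-mitochondrial fraction, run as the host-enzyme counterpart to the cell-free parasite assay. Test compounds at 10-100 µM were preincubated in the assay system for 10 min before starting the reaction. Activity was followed by bilirubin formation and reported as percent inhibition.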

Mus musculus [58] = organism: Mus musculus; assay: In Vitro evaluation on percentage inhibition in Heme Oxygenase at concentration 100 (uM) of infected host; in short: as §7

CCN(CC)CCCN1CC/C(=C\c2ccc(OC)cc2)C1
NI (Plasmodium yoelii [1]): No inhibition | Mean survival time (Plasmodium yoelii [2]): 1 | Mean survival time (Plasmodium berghei [3]): 22 days | Parasites (Plasmodium berghei [4]): 5% | Parasites (Plasmodium berghei [5]): >30% | Parasites (Plasmodium berghei [6]): 22% | Mean survival time (Plasmodium yoelii [7]): 1 | NA (Plasmodium yoelii [8]): inactive | NI (Plasmodium yoelii [9]): No inhibition | Mean [10]: 43.3 pmol/mg | Parasites (Plasmodium berghei [11]): >30% | Mean (Plasmodium berghei [12]): 71.1 pmol/mg | Mean survival time (Plasmodium yoelii [13]): > 1 month | Mean (Plasmodium berghei [14]): 344 pmol/mg | Parasites (Plasmodium yoelii [15]): 2% | Mean (Plasmodium yoelii [16]): 109 pmol/mg | NI (Plasmodium berghei [17]): No inhibition | Mean (Plasmodium yoelii [18]): 10.2 nM/h/mg | Parasites (Plasmodium berghei [19]): 17% | Parasites (Plasmodium berghei [20]): 5% | Mean (Plasmodium berghei [21]): 51.4 pmol/mg | Mean (Plasmodium berghei [22]): 101 pmol/mg | Mean (Plasmodium berghei [23]): 60.3 pmol/mg | Parasites (Plasmodium yoelii [24]): 80% | Mean (Plasmodium yoelii [25]): 218 pmol/mg | Mean (Plasmodium berghei [26]): 7.32 nM/h/mg | Mean (Plasmodium berghei [27]): 321 pmol/mg | NI [28]: No inhibition | NS (Plasmodium yoelii [29]): No survivors | NS (Plasmodium yoelii [30]): No survivors | inhibition (Mus musculus [31]): 31% | Mean survival time (Plasmodium berghei [32]): 22 days | Parasites (Plasmodium yoelii [33]): 80% | Mean (Plasmodium berghei [34]): 80.2 nM/h/mg | inhibition [35]: 87% | Parasites (Plasmodium yoelii [36]): 80% | inhibition [37]: 64% | Mean (Plasmodium yoelii [38]): 102 nM/h/mg | NA (Plasmodium berghei [39]): inactive | inhibition [40]: 99% | Parasites (Plasmodium berghei [41]): 5% | Parasites (Plasmodium berghei [42]): >30% | Mean survival time (Plasmodium berghei [43]): 22 days | Mean [44]: 109 pmol/mg | inhibition [45]: 48% | NI (Plasmodium berghei [46]): No inhibition | Mean survival time (Plasmodium yoelii [47]): 1 | Mean [48]: 45.1 pmol/mg | Parasites (Plasmodium yoelii [49]): 2% | Parasites (Plasmodium berghei [50]): 22% | Parasites (Plasmodium yoelii [51]): 2% | Inhibition [52]: 100% | Parasites (Plasmodium berghei [53]): 5% | Mean (Plasmodium yoelii [54]): 172 pmol/mg | Parasites (Plasmodium yoelii [55]): 2% | inhibition (Mus musculus [56]): 21%

COc1ccc(CCN(C)CCCC(C#N)(c2ccc(OC)c(OC)c2)C(C)C)cc1OC (stereo not given)
inhibition [35]: 100% | inhibition [37]: 100% | inhibition (Mus musculus [57]): 15% | inhibition (Mus musculus [58]): 19%
